Consider twelve compounds from ChEMBL document CHEMBL1137562, “Synthesis and structure-activity relationships of 16-modified analogs of 2-methoxyestradiol” (Bioorg Med Chem, 2007).

Each structure is given as a SMILES string.

One assay relates to MCF7. Nature of the assay: Antiproliferative activity against human MCF7 cells after 8 to 10 days relative to 2-methoxyestradiol. In kind it is functional. A digest of the protocol: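 Estrogen-dependent MCF-7 cells (passage 60–90) plated at 20–30,000 cells/well and left overnight. Cells were washed and starved 3 days in phenol red-free IMEM with 2% charcoal-dextran-stripped FBS, then treated with increasing concentrations in the same medium, refreshed every 2–3 days. Cells were Coulter-counted after 8 or 10 days. Triplicates in at least two independent experiments; stimulation index relative to 2-methoxyestradiol (1.00).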

The test system of a further assay is HUVEC. Nature of the assay: Antiproliferative activity against human HUVECs after 48 hrs. In kind it is cell-based. A digest of the protocol:
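HUVEC kept in EGM, plated at 5000 cells/well and left to attach overnight. Cells were exposed to increasing drug concentrations for 48 h at 37 °C. DNA synthesis was read by colorimetric BrdU ELISA. Each concentration was run in triplicate in at least two independent experiments, reported as mean ±SD.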

The next assay relates to MDA-MB-231. The experiment in a line: Antiproliferative activity against human MDA-MB-231 cells after 48 hrs. It counts as functional, cell-based. As to conditions: MDA-MB-231, 48 h. A digest of the protocol: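 MDA-MB-231 cells kept in DMEM with 10% FBS, 2 mM L-glutamine and penicillin/streptomycin, plated at 2000 cells/well and left to attach overnight. Cells were exposed to increasing concentrations for 48 h. Proliferation was read as DNA synthesis by colorimetric BrdU ELISA. Triplicates in at least two independent experiments, reported as mean ±SD.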

One may read the IC50 as the concentration that inhibits the measured activity by half. Low values mean greater potency, high ones weaker potency. In the assay with MCF7, `CCC[C@H]1C[C@H]2[C@@H]3CCc4cc(O)c(OC)cc4[C@H]3CC[C@]2(C)[C@H]1O` came in with an Activity of 0.93. In addition, the IC50 in the assay with HUVEC was determined as 17.1 µM; in the assay with MDA-MB-231 it was 45.1 µM.

Take `COc1cc2c(cc1O)CC[C@@H]1[C@@H]2CC[C@]2(C)[C@@H](O)CC[C@@H]12` [2-METHOXYESTRADIOL]: the half-maximal inhibitory concentration (IC50) is 0.84 µM in the assay with HUVEC and 1 µM with MDA-MB-231.

The compound `COc1cc2c(cc1O)CC[C@@H]1[C@@H]2CC[C@]2(C)[C@@H](O)[C@H](CO)C[C@@H]12` displayed an Activity with MCF7 of 0.93. The IC50 is 2.92 µM in the assay with HUVEC and 4.26 µM in the assay on MDA-MB-231.

For `COc1cc2c(cc1O)CC[C@@H]1[C@@H]2CC[C@]2(C)[C@@H](O)[C@@H](C)C[C@@H]12`, the Activity with MCF7 was found to be 1.62. Also, the IC50 came out at 2.26 µM in the assay on HUVEC and 2.4 µM in the assay on MDA-MB-231.

`COc1cc2c(cc1O)CC[C@@H]1[C@@H]2CC[C@]2(C)[C@@H](O)[C@@H](CO)C[C@@H]12` had an Activity in the assay with MCF7 of 1.14. In addition, the results for the 50% inhibitory concentration (IC50) in the assay with HUVEC and in the assay with MDA-MB-231 were 6.36 µM and 6.09 µM, respectively.

Compound `COc1cc2c(cc1O)CC[C@@H]1[C@@H]2CC[C@]2(C)[C@@H](O)[C@H](CC(C)C)C[C@@H]12` came in with an Activity in the assay on MCF7 of 0.41. For the same compound, the IC50 in the assay with HUVEC is 7.15 µM; in the assay on MDA-MB-231, 38.3 µM.

In the assay with MCF7, `COc1cc2c(cc1O)CC[C@@H]1[C@@H]2CC[C@]2(C)[C@@H](O)[C@H](C)C[C@@H]12` showed an Activity of 2.07. Also, the IC50 with HUVEC came to 0.35 µM; in the assay on MDA-MB-231 it was 0.74 µM.

`COc1cc2c(cc1O)CC[C@@H]1[C@@H]2CC[C@]2(C)[C@@H](O)[C@H](CN(C)C)C[C@@H]12` displayed an Activity in the assay on MCF7 of 1.43. In addition, the IC50 in the assay with HUVEC was 36.8 µM; in the assay with MDA-MB-231, 22.7 µM.

On to `CCC[C@@H]1C[C@H]2[C@@H]3CCc4cc(O)c(OC)cc4[C@H]3CC[C@]2(C)[C@H]1O`, for which the Activity with MCF7 was 0.83. Also, the IC50 in the assay with HUVEC was 6.55 µM; in the assay with MDA-MB-231 it was 35.1 µM.

For the compound `CCCC[C@H]1C[C@H]2[C@@H]3CCc4cc(O)c(OC)cc4[C@H]3CC[C@]2(C)[C@H]1O`, the Activity in the assay on MCF7 was determined as 0.82. Also, the IC50 in the assay with HUVEC came to 8.17 µM; with MDA-MB-231, 37.9 µM.

For the compound `CC[C@@H]1C[C@H]2[C@@H]3CCc4cc(O)c(OC)cc4[C@H]3CC[C@]2(C)[C@H]1O`, the Activity with MCF7 is 1.09. For the same compound, the 50% inhibitory concentration (IC50) in the assay on HUVEC turned out to be 1.35 µM; in the assay on MDA-MB-231, 3.59 µM.

`CCCC[C@@H]1C[C@H]2[C@@H]3CCc4cc(O)c(OC)cc4[C@H]3CC[C@]2(C)[C@H]1O` gave an Activity with MCF7 of 0.73. Further, the IC50 in the assay on HUVEC worked out at 18.2 µM; with MDA-MB-231, 27.9 µM.
